# Target: T1, Prostaglandin E synthase (Homo sapiens, UniProt O14684)
# T1 sequence (O14684 whole entry): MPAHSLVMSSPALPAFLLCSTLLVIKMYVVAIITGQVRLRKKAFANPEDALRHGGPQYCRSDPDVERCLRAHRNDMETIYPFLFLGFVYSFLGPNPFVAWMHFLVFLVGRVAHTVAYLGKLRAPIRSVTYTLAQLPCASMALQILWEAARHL
# Test: Inhibition of full-length microsomal PGES-1 (unknown origin) expressed in Escherichia coli Rosetta(DE3) using PGH2 as substrate assessed as inhibition of PGH2 conversion to PGE2 incubated 15 mins prior to substrate addition measured after 1 min by EIA
# Method in brief: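 Reactions used 2.5 mM cofactor and 17 μM PGH2 for 1 min at 4 °C, then were stopped, and PGE2 was quantified by EIA. IC50 came from dose-response curves. Mean ± SEM, n = 3.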
row,Structure (SMILES),IC50 [µM]
1,COc1ccc(-c2nnc(SCC(=O)Nc3ccc(Cl)cc3)nc2-c2ccc(OC)cc2)cc1,3.1
2,O=C(CSc1nnc(-c2ccccc2)c(-c2ccccc2)n1)c1ccccc1,2.5
3,O=C(CSc1nnc(-c2ccccc2)c(-c2ccccc2)n1)c1c[nH]c2ccccc12,0.5
4,Cc1cccc(C)c1NCc1nnc(SCc2ccc(Cl)cc2)n1-c1ccccc1,19.4
5,O=C(CCCSc1nnc(-c2ccccc2)c(-c2ccccc2)n1)c1ccccc1,50.8
6,COc1ccc(C(=O)CSc2nnc(-c3ccco3)c(-c3ccco3)n2)cc1,5
7,CC(C)(C)C(=O)CSc1nnc(-c2ccccc2)c(-c2ccccc2)n1,17.8
8,Cc1ccc(-c2nnc(SCC(=O)c3ccc(CC(N)=O)s3)nc2-c2ccc(C)cc2)cc1,0.64
9,Cc1cccc(C)c1NCc1nnc(SCC(=O)Nc2ccc(F)cc2)n1-c1ccccc1,9.2
10,O=C(CSc1nnc(-c2ccccc2)c(-c2ccccc2)n1)C12CC3CC(CC(C3)C1)C2,13.9
11,O=C(CSc1nnc(-c2ccccc2)c(-c2ccccc2)n1)c1cccs1,9.6
12,COc1ccc(C(=O)CSc2nnc(-c3ccc(OC)cc3)c(-c3ccc(OC)cc3)n2)cc1,1
13,CCCCCCCSc1nnc(-c2ccc(OC)cc2)c(-c2ccc(OC)cc2)n1,45.4
14,O=C1COc2ccc(C(=O)CSc3nnc(-c4ccccc4)c(-c4ccccc4)n3)cc2N1,0.29
15,COc1ccc(OC)c(NC(=O)CSc2nnc(CNc3c(C)cccc3C)n2C)c1,0.93
16,CCCCCCCCCSc1nnc(-c2ccc(OC)cc2)c(-c2ccc(OC)cc2)n1,32.9
17,O=C(CSc1nc(-c2ccccc2)c(-c2ccccc2)[nH]1)c1ccccc1,10.4
18,O=C(CSc1ncc(-c2ccccc2)nn1)c1ccccc1,32.5
19,Clc1ccc(CSc2nnc(-c3ccccc3)c(-c3ccccc3)n2)cc1,> 100
20,C=CCn1c(SCC(=O)c2ccc3c(c2)Cc2ccccc2-3)nnc1-c1ccc(OC)cc1,0.91
21,Cc1[nH]c2ccccc2c1C(=O)C(C)Sc1nnc(-c2ccccc2)c(-c2ccccc2)n1 (configuration not stated),2.1
22,Cc1ccc(-c2nnc(SCC(=O)c3c[nH]c4ccccc34)nc2-c2ccc(C)cc2)cc1,0.48

# Other lines, results leading:
row,IC50 [µM],Structure (SMILES)
1,0.24,Cc1ccc([N+](=O)[O-])cc1NC(=O)CSc1nnc(CSCc2ccccc2)n1C
2,54.5,Cc1ccc([N+](=O)[O-])cc1NC(=O)CSc1nnc(-c2ccccc2C)n1C
3,0.1,Cc1ccc([N+](=O)[O-])cc1NC(=O)CSc1nnc(CC(=O)Nc2ccccc2)n1C
4,7.5,CCn1c(CNc2ccc(C)cc2C)nnc1SCC(=O)c1ccc(C)cc1
5,5.4,CCOC(=O)c1ccc(NC(=O)CSc2nnc(CNc3c(C)cccc3C)n2C)cc1
6,5.1,CCn1c(CNc2ccc(C)cc2C)nnc1SCC(=O)Nc1ccc(C)cc1
7,0.71,Cc1ccc([N+](=O)[O-])cc1NC(=O)CSc1nnc(CNC(=O)COc2c(C)cccc2C)n1C
8,3.6,Cc1ccc(C)c(NC(=O)CSc2nnc(CNc3c(C)cccc3C)n2C)c1
9,0.2,Cc1ccc(Cl)c(NC(=O)CSc2nnc(CNc3c(C)cccc3C)n2C)c1
10,13.6,Cc1ccc(C)c(NC(=O)CSc2nnc(CNc3c(C)cccc3C)n2-c2ccccc2)c1
11,> 100,Cc1ccc(N2CCn3c(SCC(=O)Nc4cc(C)ccc4C)nnc32)cc1
12,0.054,CCn1c(CNC(=O)c2ccc(C)cc2)nnc1SCC(=O)Nc1cc([N+](=O)[O-])ccc1C
13,12.6,C=CCn1c(CNc2c(C)cccc2C)nnc1SCC(=O)Nc1ccccc1C
14,0.033,Cc1ccc([N+](=O)[O-])cc1NC(=O)CSc1nnc(CNc2ccc(Cl)cc2)n1C
15,0.8,Cc1ccc([N+](=O)[O-])cc1NC(=O)CSc1nnc(Cc2ccccc2)n1C
